Results from ChEMBL document CHEMBL3792280, “Design and synthesis of novel quinoxaline derivatives as potential candidates for treatment of multidrug-resistant and latent tuberculosis” (Bioorg Med Chem Lett, 2016).
In brackets after ≈: the same amount, converted by molar mass.

Key:
[1] = tested on: Mycobacterium tuberculosis; assay: Antimicrobial activity against Mycobacterium tuberculosis H37Rv ATCC 27294 incubated for 7 days by BacTiter-Glo cell viability assay; type: functional, organism-based; conditions: for IC50 / IC90: H37Rv ATCC 27294, BacTiter-Glo, 168 h; for MIC: H37Rv ATCC 27294, 168 h
[2] = tested on: Mycobacterium tuberculosis; assay: Antimicrobial activity against Mycobacterium tuberculosis H37Rv SRI 1345 after 7 days; type: functional; conditions: H37Rv SRI 1345, 168 h
In short: (§1)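 MIC in µg/mL, retested on susceptible H37Rv (SRI 1345) in the same panel as single-drug-resistant strains: isoniazid-, rifampin- and ofloxacin-resistant. Percent inhibition recorded at the MIC concentration. Ratio taken as MIC H37Rv / MIC resistant strain.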

[3] = tested on: Mycobacterium tuberculosis; assay: Antimicrobial activity against Mycobacterium tuberculosis H37Rv SRI 1345 assessed as growth inhibition at MIC after 7 days; type: functional; in short: as §1
[4] = tested on: Mycobacterium tuberculosis; assay: Antimicrobial activity against non-replicating Mycobacterium tuberculosis H37Rv SRI 1345 assessed as inhibition of visual growth incubated for 7 days under anaerobic condition by low oxygen recovery assay; type: functional; conditions: H37Rv SRI 1345, 168 h
[5] = tested on: Mycobacterium tuberculosis; assay: Antimicrobial activity against Mycobacterium tuberculosis H37Rv ATCC 27294 infected in mouse J774 cells assessed as log reduction in bacterial burden at 10 times lower MIC measured 7 days postinfection relative to control; type: functional
In short: (§2)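 Macrophages infected with H37Rv and treated at three concentrations 10-fold apart, chosen from the primary-screen H37Rv data. The middle concentration brackets the reported MIC, with the others ten-fold below and ten-fold above it. Read-out is log-reduction of intracellular bacterial burden.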

[6] = tested on: Mycobacterium tuberculosis; assay: Antimicrobial activity against Mycobacterium tuberculosis H37Rv ATCC 27294 infected in mouse J774 cells assessed as log reduction in bacterial burden at MIC measured 7 days postinfection relative to control; type: functional; in short: as §2
[7] = tested on: Mycobacterium tuberculosis; assay: Antimicrobial activity against Mycobacterium tuberculosis H37Rv ATCC 27294 infected in mouse J774 cells assessed as log reduction in bacterial burden at 10 times MIC measured 7 days postinfection relative to control; type: functional; in short: as §2
J774 [8] = assay: Cytotoxicity against mouse J774 cells assessed as cell viability at 10 times lower MIC by MTT assay relative to control; type: cell-based
J774 [9] = assay: Cytotoxicity against mouse J774 cells assessed as cell viability at 10 times MIC by MTT assay relative to control; type: cell-based
[10] = tested on: Mycobacterium tuberculosis; assay: Antimicrobial activity against Mycobacterium tuberculosis H37Rv ATCC 27294 infected in mouse J774 cells assessed as growth inhibition at 10 times lower MIC measured 7 days postinfection; type: functional; in short: as §2
[11] = tested on: Mycobacterium tuberculosis; assay: Antimicrobial activity against Mycobacterium tuberculosis H37Rv ATCC 27294 infected in mouse J774 cells assessed as log reduction in bacterial burden at 10 times lower MIC measured 7 days postinfection relative to rifampicin; type: functional; in short: as §2
J774 [12] = assay: Cytotoxicity against mouse J774 cells assessed as cell viability at MIC by MTT assay relative to control; type: cell-based
[13] = tested on: Mycobacterium tuberculosis; assay: Antimicrobial activity against Mycobacterium tuberculosis H37Rv SRI 1345 assessed as inhibition of visual growth after 18 to 24 hrs; type: functional; conditions: read-out: MBC99.9
[14] = tested on: Mycobacterium tuberculosis; assay: Ratio of MBC for Mycobacterium tuberculosis H37Rv SRI 1345 to MIC for Mycobacterium tuberculosis H37Rv SRI 1345; type: functional
In short: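 MBC read from colony-forming unit counts; ratio computed as MBC / MIC against H37Rv.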

[15] = tested on: Mycobacterium tuberculosis; assay: Ratio of MIC for Mycobacterium tuberculosis H37Rv SRI 1345 to MIC for non-replicating Mycobacterium tuberculosis H37Rv SRI 1345; type: functional
In short: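 Non-replicating bacilli tested by Low Oxygen Recovery Assay (LORA); ratio computed as MIC H37Rv / LORA MIC.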

Row | Structure (SMILES) | IC50 [1] [µM] | IC90 [1] [µM] | MIC [1] [µM] | further results
1 | Cc1c(C(=O)/C=C/c2ccc([N+](=O)[O-])s2)[n+]([O-])c2ccccc2[n+]1[O-] | > 100 | > 100 |  | 
2 | CC(C)C(=O)c1c(C(F)(F)F)nc2cc(N3CCOCC3)c(N3CCOCC3)cc2[n+]1[O-] | 8.3 | 17.9 | 25 (≈ 11.4 µg/mL) | 
3 | CCc1nc(N)nc(N)c1-c1ccc(Cl)cc1 [PYRIMETHAMINE] | 23.6 | 36 | 50 (≈ 12.4 µg/mL) | 
4 | N[C@@H]1CONC1=O [CYCLOSERINE] | 20.8 | 33.1 | 50 (≈ 5.1 µg/mL) | 
5 | O=C(c1ccco1)c1c(C(F)(F)F)[n+]([O-])c2cc(Cl)c(N3CCOCC3)cc2[n+]1[O-] | 1.2 | 2.1 | 3.1 (≈ 1.38 µg/mL) | MIC [2]: 2 µg/mL (≈ 4.51 µM); growth inhibition (GI) [3]: 61%; MIC [4]: 0.25 µg/mL (≈ 0.563 µM); log reduction in bacterial burden [5]: 1.68; log reduction in bacterial burden [6]: 1.57; log reduction in bacterial burden [7]: 2.67; Activity (J774 [8]): 88%; Activity (J774 [9]): 37%; growth inhibition (GI) [10]: >90%; Log reduction in bacterial burden relative to rifampicin [11]: 3
6 | CC(=O)c1c(C(F)(F)F)[n+]([O-])c2cc(F)c(N3CCCCC3)cc2[n+]1[O-] | 1 | 1.5 | 1.6 (≈ 0.597 µg/mL) | MIC [2]: 1 µg/mL (≈ 2.68 µM); growth inhibition (GI) [3]: 78%; MIC [4]: > 8 µg/mL; log reduction in bacterial burden [5]: 1.74; log reduction in bacterial burden [6]: 1.5; log reduction in bacterial burden [7]: 2.66; Activity (J774 [8]): 83%; Activity (J774 [12]): 53%; Activity (J774 [9]): 65%; growth inhibition (GI) [10]: >90%; Log reduction in bacterial burden relative to rifampicin [11]: 3
7 | CC(=O)c1c(C(F)(F)F)[n+]([O-])c2cc(N3CCCCC3)c(N3CCCCC3)cc2[n+]1[O-] | 2.2 | 4.6 | 6.2 (≈ 2.72 µg/mL) | 
8 | CC(=O)c1c(C(F)(F)F)nc2cc(F)c(N3CCSCC3)cc2[n+]1[O-] | 1.3 | 1.8 | 3.1 (≈ 1.16 µg/mL) | MIC [2]: 0.75 µg/mL (≈ 2 µM); growth inhibition (GI) [3]: 51%; MIC [4]: > 12 µg/mL; log reduction in bacterial burden [5]: 2.17; log reduction in bacterial burden [6]: 1.66; log reduction in bacterial burden [7]: 1.76; Activity (J774 [8]): 70%; Activity (J774 [12]): 81%; Activity (J774 [9]): 26%; growth inhibition (GI) [10]: >99%; Log reduction in bacterial burden relative to rifampicin [11]: 3
9 | CC(=O)c1c(C(F)(F)F)[n+]([O-])c2cc(F)c(N3CCC(O)CC3)cc2[n+]1[O-] | 5.4 | 10.7 | 12.5 (≈ 4.87 µg/mL) | 
10 | CC[C@@H](CO)NCCN[C@@H](CC)CO [ETHAMBUTOL] | 1.2 | 1.8 | 6.2 (≈ 1.27 µg/mL) | 
11 | O=C(c1ccc(F)cc1)c1c(C(F)(F)F)[n+]([O-])c2cc(F)c(F)cc2[n+]1[O-] | 5.2 | 8 | 12.5 (≈ 4.85 µg/mL) | 
12 | O=C(c1ccc(F)cc1)c1c(C(F)(F)F)[n+]([O-])c2cc(Cl)c(Cl)cc2[n+]1[O-] | 3.6 | 4.5 | 6.2 (≈ 2.61 µg/mL) | 
13 | Cc1ccc2c(c1)[n+]([O-])c(C(=O)/C=C/c1ccc([N+](=O)[O-])s1)c(C)[n+]2[O-] | > 100 | > 100 |  | 
14 | CCOC(=O)c1c(C(F)(F)F)nc2cc(Cl)c(N3CCOCC3)cc2[n+]1[O-] | > 100 | > 100 |  | 
15 | O=C(c1ccc(F)cc1)c1c(C(F)(F)F)[n+]([O-])c2ccc(Cl)cc2[n+]1[O-] | 3.7 | 4.5 | 6.2 (≈ 2.4 µg/mL) | 
16 | NCC[C@H](O)C(=O)N[C@@H]1C[C@H](N)[C@@H](O[C@H]2O[C@H](CN)[C@@H](O)[C@H](O)[C@H]2O)[C@H](O)[C@H]1O[C@H]1O[C@H](CO)[C@@H](O)[C@H](N)[C@H]1O [AMIKACIN] | 0.102 | 0.141 | 0.2 (≈ 0.117 µg/mL) | 
17 | Cc1c(C(=O)/C=C/c2ccc([N+](=O)[O-])o2)[n+]([O-])c2ccccc2[n+]1[O-] | 17.3 | 24.6 | 25 (≈ 8.53 µg/mL) | 
18 | NNC(=O)c1ccncc1 [ISONIAZID] | 0.1 | 0.2 | 0.3 (≈ 0.0411 µg/mL) | 
19 | Cc1c(C(=O)/C=C/c2ccc([N+](=O)[O-])s2)[n+]([O-])c2cc(Cl)c(Cl)cc2[n+]1[O-] | > 100 | > 100 |  | 
20 | Cc1c(C(=O)/C=C/c2ccc([N+](=O)[O-])s2)[n+]([O-])c2cc(Cl)ccc2[n+]1[O-] | 7.3 | 13 | 25 (≈ 9.79 µg/mL) | 
21 | COC(=O)c1c(C(F)(F)F)[n+]([O-])c2ccc(N3CCN(c4ccc(F)cc4)CC3)cc2[n+]1[O-] | 0.5 | 0.8 | 1.6 (≈ 0.746 µg/mL) | MIC [2]: 1.5 µg/mL (≈ 3.22 µM); growth inhibition (GI) [3]: 78%; MBC [13]: 4 µg/mL (≈ 8.58 µM); Ratio [14]: 2.6; MIC [4]: 0.375 µg/mL (≈ 0.804 µM); Ratio [15]: 4; log reduction in bacterial burden [5]: 1.43; log reduction in bacterial burden [6]: 1.41; log reduction in bacterial burden [7]: 3.86; Activity (J774 [8]): 60%; Activity (J774 [12]): 64%; Activity (J774 [9]): 47%; growth inhibition (GI) [10]: >90%; Log reduction in bacterial burden relative to rifampicin [11]: 3
22 | CC(=O)c1c(C(F)(F)F)[n+]([O-])c2cc(F)c(N3CCC(N4CCOCC4)CC3)cc2[n+]1[O-] | 4 | 7.2 | 12.5 (≈ 5.73 µg/mL) | 
23 | Cc1ccc2c(c1)[n+]([O-])c(C(=O)/C=C/c1ccccc1)c(C)[n+]2[O-] | 7.2 | 14.7 | 25 (≈ 8.01 µg/mL) | 
24 | O=C(c1ccco1)c1c(C(F)(F)F)nc2cc(Cl)c(N3CCOCC3)cc2[n+]1[O-] | > 100 | > 100 |  | 
25 | CO[C@H]1/C=C/O[C@@]2(C)Oc3c(C)c(O)c4c(O)c(c(/C=N/N5CCN(C)CC5)c(O)c4c3C2=O)NC(=O)/C(C)=C\C=C\[C@H](C)[C@H](O)[C@@H](C)[C@@H](O)[C@@H](C)[C@H](OC(C)=O)[C@@H]1C [RIFAMPIN] | 0.02 | 0.03 | 0.04 (≈ 0.0329 µg/mL) | MIC [2]: 0.05 µg/mL (≈ 0.0608 µM); growth inhibition (GI) [3]: 55%; MBC [13]: 0.78 µg/mL (≈ 0.948 µM); Ratio [14]: 15.6; MIC [4]: 0.39 µg/mL (≈ 0.474 µM); log reduction in bacterial burden [5]: 0.48; log reduction in bacterial burden [6]: 1.73; log reduction in bacterial burden [7]: 2.68; Activity (J774 [8]): 93%; Activity (J774 [12]): 87%; Activity (J774 [9]): 80%
26 | O=C(c1ccc(F)cc1)c1c(C(F)(F)F)[n+]([O-])c2ccc(F)cc2[n+]1[O-] | 3.1 | 4 | 6.2 (≈ 2.3 µg/mL) | 
27 | Cc1c(C(=O)/C=C/c2ccc([N+](=O)[O-])o2)[n+]([O-])c2cc(Cl)ccc2[n+]1[O-] | 13.5 | 20.8 | 25 (≈ 9.39 µg/mL) | 
28 | Cc1c(C(=O)/C=C/c2ccccc2)[n+]([O-])c2ccccc2[n+]1[O-] | 5.8 | 11.5 | 12.5 (≈ 3.83 µg/mL) | 
29 | Cc1c(C(=O)/C=C/c2ccccc2)[n+]([O-])c2cc(Cl)ccc2[n+]1[O-] | 1.5 | 1.7 | 3.1 (≈ 1.06 µg/mL) | growth inhibition (GI) [3]: 80%; log reduction in bacterial burden [5]: 2.11; log reduction in bacterial burden [6]: 1.68; log reduction in bacterial burden [7]: 1.76; Activity (J774 [8]): 70%; Activity (J774 [12]): 81%; Activity (J774 [9]): 26%; growth inhibition (GI) [10]: >99%; Log reduction in bacterial burden relative to rifampicin [11]: 3
30 | Cc1ccc2c(c1)[n+]([O-])c(C(=O)/C=C/c1ccc([N+](=O)[O-])o1)c(C)[n+]2[O-] | 29.7 | 38.1 | 50 (≈ 17.8 µg/mL) | 
